Experimental data of several laboratories.
Target: Ephrin type-A receptor 3 (EPHA3, Homo sapiens, UniProt P29320)
One construct used (P29320 21-983): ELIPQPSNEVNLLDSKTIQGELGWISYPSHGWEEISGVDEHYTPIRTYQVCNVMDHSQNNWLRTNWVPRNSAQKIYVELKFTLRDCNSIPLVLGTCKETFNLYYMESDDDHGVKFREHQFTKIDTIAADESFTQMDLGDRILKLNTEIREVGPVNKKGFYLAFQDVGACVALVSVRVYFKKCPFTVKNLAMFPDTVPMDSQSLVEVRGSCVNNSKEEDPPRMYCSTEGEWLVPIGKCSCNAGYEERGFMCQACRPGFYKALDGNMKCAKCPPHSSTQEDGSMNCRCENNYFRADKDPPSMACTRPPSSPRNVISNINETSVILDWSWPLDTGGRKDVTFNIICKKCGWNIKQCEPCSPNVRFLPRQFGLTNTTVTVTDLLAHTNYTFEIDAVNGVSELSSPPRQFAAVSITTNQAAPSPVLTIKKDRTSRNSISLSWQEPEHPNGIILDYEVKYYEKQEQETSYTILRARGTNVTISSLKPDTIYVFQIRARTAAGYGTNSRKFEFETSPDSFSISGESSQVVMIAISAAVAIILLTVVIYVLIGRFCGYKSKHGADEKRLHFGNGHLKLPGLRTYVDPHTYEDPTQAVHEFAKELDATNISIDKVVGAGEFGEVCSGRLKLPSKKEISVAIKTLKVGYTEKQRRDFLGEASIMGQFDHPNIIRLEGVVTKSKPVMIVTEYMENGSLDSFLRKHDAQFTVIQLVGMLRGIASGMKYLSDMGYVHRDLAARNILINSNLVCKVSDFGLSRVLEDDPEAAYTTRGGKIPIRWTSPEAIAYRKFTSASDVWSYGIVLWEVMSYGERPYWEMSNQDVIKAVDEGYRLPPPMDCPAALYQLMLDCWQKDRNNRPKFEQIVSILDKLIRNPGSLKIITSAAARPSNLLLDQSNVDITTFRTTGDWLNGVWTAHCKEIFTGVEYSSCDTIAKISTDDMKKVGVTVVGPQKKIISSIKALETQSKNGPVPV

SMILES	effect on	technique	concentration	remaining binding [%]
CC(=O)N1CCC(c2ccc(C(=O)NC3=NCCN3)cc2C(F)(F)F)CC1	cell-free assay	competition with immobilised ligand	1 µM	95
c1cnn2ncc(-c3ccnc(N4CCC45COC5)n3)c2c1	binding		1 µM	68
COc1ncc2cc3ccccc3nc2c1C#N	cell-free assay	competition with immobilised ligand	5 µM	96
O=C(NCCCN1CCOCC1)c1ccc(Nc2ncc(Cl)c(-c3ccc(Cl)s3)n2)cc1	binding	competition with immobilised ligand	1 µM	63
C[C@H](c1ccnc(Nc2nc3ccc(-c4cc(N(C)C)ncn4)cc3[nH]2)c1)N1CCN(C(=O)CC(F)(F)F)CC1	cell-free assay	competition with immobilised ligand	0.1 µM	100
O=C(c1ccc(Nc2ncc(Cl)c(-c3cc4ccccc4s3)n2)cc1)N1CCC(N2CCCC2)CC1	binding	competition with immobilised ligand	1 µM	84
C[C@@H]1CCN(c2nccc(-c3cnn4ncccc34)n2)C1	binding		1 µM	61
Nc1ncc2c(n1)-c1c([nH]c3ccc(C#CC4CC4)cc13)CCCC2	binding	competition with immobilised ligand	1 µM	100
C=CC(=O)N1CCC(C(=O)NCC(=O)N2CCN(c3nc(-c4cnc(N)nc4C(F)F)nc(N4CCOCC4)n3)CC2)CC1	binding	competition with immobilised ligand	1 µM	90
COc1ccc2c(O[C@@H]3C[C@H]4C(=O)N[C@]5(C(=O)O)CC5/C=C\CCCCC[C@H](NC(=O)OC5CCCC5)C(=O)N4C3)cc(-c3csc(NC(=O)C(C)C)n3)nc2c1C (stereo partly drawn)	cell-free assay	competition with immobilised ligand	1 µM	97
N[C@H]1CCN(c2nccc(-c3cnn4ncccc34)n2)C1	binding		1 µM	98
C[C@@H](c1ccc(-n2cnc3c(N)ncnc32)cc1)N1CCc2nn(C)c(Cc3ccccc3)c2C1=O	binding	competition with immobilised ligand	0.1 µM	83
F[C@@H]1CCN(c2nccc(-c3cnn4ncccc34)n2)C1	binding		1 µM	90
O=C(Nc1c[nH]nc1C(=O)NC1CCNCC1)c1cc(F)cc(F)c1	binding	competition with immobilised ligand	1 µM	100
CN(CCCC(F)(F)F)c1nccc(-c2cnn3ncccc23)n1	binding		1 µM	100
C[C@H](NC(=O)c1cnc2n1[C@](C)(Cc1ccc(C#N)cc1)C(=O)N2c1cc(Cl)c(F)c(Cl)c1)C(=O)NC1(c2ccccn2)CC1	cell-free assay	competition with immobilised ligand	1 µM	88
CN(C)c1nccc(-c2cnc3ncccn23)n1	binding		1 µM	100
CC(=O)Nc1c(C(C)=O)c(=O)n(C)c2nc(-c3ccc(Cl)cc3Cl)c(-c3ccc(Cl)cc3)cc12	cell-free assay	competition with immobilised ligand	1 µM	100
FC(F)(F)Oc1cccc(-c2cnc3ccc(-c4ccncc4)nn23)c1	cell-free assay	competition with immobilised ligand	5 µM	76
CN1CCN(c2cnc3c(C4CCN(C(=O)c5ccc(OC(F)(F)F)cc5N)CC4)ncnc3c2)CC1	cell-free assay	competition with immobilised ligand	1 µM	100
CNC(=O)[C@@H]1CC[C@@H](n2c(-c3ccc4cnccc4c3)nc3ccc(C(=O)NCc4cccc(C(N)=O)c4)cc32)C1	binding	competition with immobilised ligand	1 µM	96
